Laboratory results reported in ChEMBL document CHEMBL2424622, “Development of amino-pyrimidine inhibitors of c-Jun N-terminal kinase (JNK): kinase profiling guided optimization of a 1,2,3-benzotriazole lead” (Bioorg Med Chem Lett, 2013).

What was measured:
[1] = target: Mitogen-activated protein kinase 6 (Homo sapiens, UniProt Q16659); test: Competitive binding affinity to ERK3 (unknown origin) at 10 uM in presence of ATP relative to control
[2] = target: RAC-gamma serine/threonine-protein kinase (Homo sapiens) (UniProt Q9Y243); test: Competitive binding affinity to AKT3 (unknown origin) at 10 uM in presence of ATP relative to control
[3] = target: Atypical kinase COQ8A, mitochondrial (Homo sapiens, UniProt Q8NI60); test: Competitive binding affinity to ADCK3 (unknown origin) at 10 uM in presence of ATP relative to control
Procedure, shortened: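 In vitro ATP-site competition binding assay across a diverse panel of 128 kinases, with each compound tested at a single concentration. Kinase binding is expressed relative to control.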

[4] = target: Protein kinase C eta type (Homo sapiens) (UniProt P24723); test: Competitive binding affinity to PRKCH (unknown origin) at 10 uM in presence of ATP relative to control
[5] = target: Citron Rho-interacting kinase (Homo sapiens, UniProt O14578); test: Competitive binding affinity to CIT (unknown origin) at 10 uM in presence of ATP relative to control
[6] = target: T1, Serine/threonine-protein kinase D3 (Homo sapiens) (UniProt O94806); test: Competitive binding affinity to PRKD3 (unknown origin) at 10 uM in presence of ATP relative to control
T1 sequence (whole entry): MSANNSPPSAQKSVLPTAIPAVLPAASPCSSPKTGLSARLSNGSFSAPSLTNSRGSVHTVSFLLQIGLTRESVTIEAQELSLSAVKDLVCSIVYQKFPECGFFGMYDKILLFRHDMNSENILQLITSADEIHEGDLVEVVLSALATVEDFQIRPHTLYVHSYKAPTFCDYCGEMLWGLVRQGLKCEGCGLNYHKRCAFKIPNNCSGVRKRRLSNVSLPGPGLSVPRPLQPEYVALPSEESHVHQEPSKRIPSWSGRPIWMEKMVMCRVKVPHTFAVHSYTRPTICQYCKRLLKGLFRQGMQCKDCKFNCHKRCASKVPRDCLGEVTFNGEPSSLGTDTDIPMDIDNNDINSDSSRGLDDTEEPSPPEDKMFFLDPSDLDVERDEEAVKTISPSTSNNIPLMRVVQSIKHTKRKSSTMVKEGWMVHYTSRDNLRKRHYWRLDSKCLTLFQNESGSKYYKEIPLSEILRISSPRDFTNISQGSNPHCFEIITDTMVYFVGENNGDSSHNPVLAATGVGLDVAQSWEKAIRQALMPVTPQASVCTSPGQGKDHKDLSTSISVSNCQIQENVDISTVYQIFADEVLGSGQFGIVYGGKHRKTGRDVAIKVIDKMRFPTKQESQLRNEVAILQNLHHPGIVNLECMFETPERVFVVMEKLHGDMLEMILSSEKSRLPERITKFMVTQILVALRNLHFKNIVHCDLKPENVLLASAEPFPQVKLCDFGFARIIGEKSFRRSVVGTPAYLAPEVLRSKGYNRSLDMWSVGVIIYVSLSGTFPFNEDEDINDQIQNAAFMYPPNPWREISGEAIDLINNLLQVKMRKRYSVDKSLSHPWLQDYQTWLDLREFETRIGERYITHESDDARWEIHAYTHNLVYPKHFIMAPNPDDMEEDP

[7] = target: Non-receptor tyrosine-protein kinase TYK2 (Homo sapiens) (UniProt P29597); test: Competitive binding affinity to TYK2 kinase domain 2 (unknown origin) at 10 uM in presence of ATP relative to control
[8] = system: T2, Receptor-type tyrosine-protein kinase FLT3 (Homo sapiens), P36888 [D835H]; test: Competitive binding affinity to FLT3 D835H mutant (unknown origin) at 10 uM in presence of ATP relative to control
T2 sequence (whole entry): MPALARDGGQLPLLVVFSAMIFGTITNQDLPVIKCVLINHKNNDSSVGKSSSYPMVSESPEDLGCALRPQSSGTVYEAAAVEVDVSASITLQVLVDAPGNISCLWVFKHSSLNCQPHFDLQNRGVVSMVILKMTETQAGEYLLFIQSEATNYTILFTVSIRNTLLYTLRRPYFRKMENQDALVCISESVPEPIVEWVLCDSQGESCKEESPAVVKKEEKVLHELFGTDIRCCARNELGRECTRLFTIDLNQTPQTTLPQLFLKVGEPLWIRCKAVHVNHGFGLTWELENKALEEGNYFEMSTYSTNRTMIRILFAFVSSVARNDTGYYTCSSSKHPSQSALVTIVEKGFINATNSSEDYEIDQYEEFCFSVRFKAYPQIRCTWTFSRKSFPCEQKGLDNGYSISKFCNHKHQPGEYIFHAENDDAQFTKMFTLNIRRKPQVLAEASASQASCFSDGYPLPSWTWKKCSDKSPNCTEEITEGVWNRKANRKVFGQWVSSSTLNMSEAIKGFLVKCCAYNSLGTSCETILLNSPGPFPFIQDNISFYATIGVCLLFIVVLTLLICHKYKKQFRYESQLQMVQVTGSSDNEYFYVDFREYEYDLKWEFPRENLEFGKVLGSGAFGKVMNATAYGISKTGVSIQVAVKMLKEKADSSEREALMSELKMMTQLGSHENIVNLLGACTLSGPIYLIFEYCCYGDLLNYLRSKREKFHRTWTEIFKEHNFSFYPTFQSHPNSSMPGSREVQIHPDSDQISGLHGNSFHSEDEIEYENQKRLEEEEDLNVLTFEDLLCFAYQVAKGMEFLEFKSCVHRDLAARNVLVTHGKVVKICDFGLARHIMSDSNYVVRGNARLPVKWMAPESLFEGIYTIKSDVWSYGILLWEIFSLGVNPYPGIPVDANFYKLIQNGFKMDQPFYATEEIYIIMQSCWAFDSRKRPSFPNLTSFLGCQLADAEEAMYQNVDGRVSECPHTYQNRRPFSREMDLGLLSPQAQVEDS

[9] = system: Mast/stem cell growth factor receptor Kit (Homo sapiens), P10721 [V559D]; test: Competitive binding affinity to KIT V559D mutant (unknown origin) at 10 uM in presence of ATP relative to control
[10] = system: Tyrosine-protein kinase ABL1 (Homo sapiens), P00519 [Y253F]; test: Competitive binding affinity to ABL1 Y253F mutant (unknown origin) at 10 uM in presence of ATP relative to control
[11] = target: Tyrosine-protein kinase receptor Tie-1 (Homo sapiens) (UniProt P35590); test: Competitive binding affinity to TIE1 (unknown origin) at 10 uM in presence of ATP relative to control
Chain of Tyrosine-protein kinase receptor Tie-1 (Homo sapiens) (P35590 whole entry): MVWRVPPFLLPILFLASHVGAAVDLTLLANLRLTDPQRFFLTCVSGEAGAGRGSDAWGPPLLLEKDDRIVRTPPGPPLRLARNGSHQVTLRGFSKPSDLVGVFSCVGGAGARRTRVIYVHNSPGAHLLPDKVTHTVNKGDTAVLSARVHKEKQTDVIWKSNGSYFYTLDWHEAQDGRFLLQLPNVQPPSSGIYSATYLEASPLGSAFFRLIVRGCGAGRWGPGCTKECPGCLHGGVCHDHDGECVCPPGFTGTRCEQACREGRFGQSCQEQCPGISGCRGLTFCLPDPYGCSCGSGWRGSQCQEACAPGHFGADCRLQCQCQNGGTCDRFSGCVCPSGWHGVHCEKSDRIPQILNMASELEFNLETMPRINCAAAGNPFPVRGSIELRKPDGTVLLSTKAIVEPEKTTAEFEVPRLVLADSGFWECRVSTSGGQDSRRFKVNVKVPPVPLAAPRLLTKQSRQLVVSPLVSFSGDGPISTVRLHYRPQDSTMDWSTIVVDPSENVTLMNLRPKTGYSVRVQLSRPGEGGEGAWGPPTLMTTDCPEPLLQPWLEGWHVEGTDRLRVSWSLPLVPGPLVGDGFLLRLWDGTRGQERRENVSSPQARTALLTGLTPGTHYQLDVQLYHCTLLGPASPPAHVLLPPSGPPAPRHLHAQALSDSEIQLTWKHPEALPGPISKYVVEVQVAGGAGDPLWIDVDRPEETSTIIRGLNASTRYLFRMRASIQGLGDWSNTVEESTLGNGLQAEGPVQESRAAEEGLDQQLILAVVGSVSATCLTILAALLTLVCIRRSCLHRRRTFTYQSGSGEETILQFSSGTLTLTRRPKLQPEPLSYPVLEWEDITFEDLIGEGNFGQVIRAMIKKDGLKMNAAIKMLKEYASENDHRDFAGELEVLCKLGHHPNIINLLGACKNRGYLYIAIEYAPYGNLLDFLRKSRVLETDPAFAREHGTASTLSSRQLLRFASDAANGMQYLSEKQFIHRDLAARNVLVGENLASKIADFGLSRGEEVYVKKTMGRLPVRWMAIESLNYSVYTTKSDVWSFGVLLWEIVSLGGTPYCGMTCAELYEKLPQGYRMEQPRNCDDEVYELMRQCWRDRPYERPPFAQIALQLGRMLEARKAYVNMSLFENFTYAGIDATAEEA

Chain of Citron Rho-interacting kinase (O14578 whole entry): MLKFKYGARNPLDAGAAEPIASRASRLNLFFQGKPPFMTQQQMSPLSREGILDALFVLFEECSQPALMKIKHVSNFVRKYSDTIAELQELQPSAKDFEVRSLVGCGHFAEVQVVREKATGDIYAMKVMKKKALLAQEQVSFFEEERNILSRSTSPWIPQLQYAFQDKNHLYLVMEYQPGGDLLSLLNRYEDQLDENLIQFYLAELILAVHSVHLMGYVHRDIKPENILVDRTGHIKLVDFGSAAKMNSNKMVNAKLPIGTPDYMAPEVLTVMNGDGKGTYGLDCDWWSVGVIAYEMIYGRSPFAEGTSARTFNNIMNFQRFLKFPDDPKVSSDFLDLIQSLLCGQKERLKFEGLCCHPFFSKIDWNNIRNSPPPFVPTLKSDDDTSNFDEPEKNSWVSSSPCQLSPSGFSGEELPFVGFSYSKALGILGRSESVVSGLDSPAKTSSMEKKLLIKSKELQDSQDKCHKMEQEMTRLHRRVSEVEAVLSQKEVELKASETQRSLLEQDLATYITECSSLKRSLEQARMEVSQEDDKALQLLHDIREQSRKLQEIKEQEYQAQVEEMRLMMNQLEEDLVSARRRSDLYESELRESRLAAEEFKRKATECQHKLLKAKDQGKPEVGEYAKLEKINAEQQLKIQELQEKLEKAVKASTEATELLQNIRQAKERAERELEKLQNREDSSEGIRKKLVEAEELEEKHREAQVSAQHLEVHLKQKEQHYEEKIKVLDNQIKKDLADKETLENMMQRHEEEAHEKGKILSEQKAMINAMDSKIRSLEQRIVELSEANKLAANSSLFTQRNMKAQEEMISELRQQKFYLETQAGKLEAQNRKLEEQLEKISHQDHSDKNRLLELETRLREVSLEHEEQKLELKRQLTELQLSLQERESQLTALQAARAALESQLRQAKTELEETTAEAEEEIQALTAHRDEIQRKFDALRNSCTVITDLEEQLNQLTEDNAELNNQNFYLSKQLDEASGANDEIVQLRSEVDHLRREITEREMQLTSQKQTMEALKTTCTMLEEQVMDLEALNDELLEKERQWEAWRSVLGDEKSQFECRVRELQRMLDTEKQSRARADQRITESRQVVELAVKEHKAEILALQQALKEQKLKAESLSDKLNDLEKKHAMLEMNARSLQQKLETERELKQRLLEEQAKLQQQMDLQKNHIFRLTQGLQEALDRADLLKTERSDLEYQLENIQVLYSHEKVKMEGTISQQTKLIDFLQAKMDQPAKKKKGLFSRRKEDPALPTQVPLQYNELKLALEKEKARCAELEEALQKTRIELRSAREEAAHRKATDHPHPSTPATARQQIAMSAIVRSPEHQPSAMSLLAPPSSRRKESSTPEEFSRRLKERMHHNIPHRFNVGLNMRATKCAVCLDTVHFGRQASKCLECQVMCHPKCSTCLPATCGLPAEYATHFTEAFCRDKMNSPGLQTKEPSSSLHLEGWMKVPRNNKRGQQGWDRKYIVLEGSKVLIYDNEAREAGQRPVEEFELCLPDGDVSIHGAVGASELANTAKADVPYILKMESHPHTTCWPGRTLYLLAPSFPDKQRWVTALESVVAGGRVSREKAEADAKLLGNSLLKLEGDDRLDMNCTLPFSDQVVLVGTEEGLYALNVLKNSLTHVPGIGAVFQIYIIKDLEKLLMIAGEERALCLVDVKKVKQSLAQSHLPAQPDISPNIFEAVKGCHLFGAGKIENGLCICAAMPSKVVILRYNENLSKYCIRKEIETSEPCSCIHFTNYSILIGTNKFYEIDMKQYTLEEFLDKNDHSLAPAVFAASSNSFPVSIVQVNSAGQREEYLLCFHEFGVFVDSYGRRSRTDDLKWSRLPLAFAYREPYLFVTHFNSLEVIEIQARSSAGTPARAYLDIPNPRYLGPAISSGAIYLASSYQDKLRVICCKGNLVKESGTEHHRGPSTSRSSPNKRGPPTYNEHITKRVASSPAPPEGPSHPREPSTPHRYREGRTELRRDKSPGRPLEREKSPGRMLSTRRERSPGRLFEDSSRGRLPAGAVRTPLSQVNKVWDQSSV
Chain of Non-receptor tyrosine-protein kinase TYK2 (Homo sapiens) (P29597 whole entry, the tested form may be a part): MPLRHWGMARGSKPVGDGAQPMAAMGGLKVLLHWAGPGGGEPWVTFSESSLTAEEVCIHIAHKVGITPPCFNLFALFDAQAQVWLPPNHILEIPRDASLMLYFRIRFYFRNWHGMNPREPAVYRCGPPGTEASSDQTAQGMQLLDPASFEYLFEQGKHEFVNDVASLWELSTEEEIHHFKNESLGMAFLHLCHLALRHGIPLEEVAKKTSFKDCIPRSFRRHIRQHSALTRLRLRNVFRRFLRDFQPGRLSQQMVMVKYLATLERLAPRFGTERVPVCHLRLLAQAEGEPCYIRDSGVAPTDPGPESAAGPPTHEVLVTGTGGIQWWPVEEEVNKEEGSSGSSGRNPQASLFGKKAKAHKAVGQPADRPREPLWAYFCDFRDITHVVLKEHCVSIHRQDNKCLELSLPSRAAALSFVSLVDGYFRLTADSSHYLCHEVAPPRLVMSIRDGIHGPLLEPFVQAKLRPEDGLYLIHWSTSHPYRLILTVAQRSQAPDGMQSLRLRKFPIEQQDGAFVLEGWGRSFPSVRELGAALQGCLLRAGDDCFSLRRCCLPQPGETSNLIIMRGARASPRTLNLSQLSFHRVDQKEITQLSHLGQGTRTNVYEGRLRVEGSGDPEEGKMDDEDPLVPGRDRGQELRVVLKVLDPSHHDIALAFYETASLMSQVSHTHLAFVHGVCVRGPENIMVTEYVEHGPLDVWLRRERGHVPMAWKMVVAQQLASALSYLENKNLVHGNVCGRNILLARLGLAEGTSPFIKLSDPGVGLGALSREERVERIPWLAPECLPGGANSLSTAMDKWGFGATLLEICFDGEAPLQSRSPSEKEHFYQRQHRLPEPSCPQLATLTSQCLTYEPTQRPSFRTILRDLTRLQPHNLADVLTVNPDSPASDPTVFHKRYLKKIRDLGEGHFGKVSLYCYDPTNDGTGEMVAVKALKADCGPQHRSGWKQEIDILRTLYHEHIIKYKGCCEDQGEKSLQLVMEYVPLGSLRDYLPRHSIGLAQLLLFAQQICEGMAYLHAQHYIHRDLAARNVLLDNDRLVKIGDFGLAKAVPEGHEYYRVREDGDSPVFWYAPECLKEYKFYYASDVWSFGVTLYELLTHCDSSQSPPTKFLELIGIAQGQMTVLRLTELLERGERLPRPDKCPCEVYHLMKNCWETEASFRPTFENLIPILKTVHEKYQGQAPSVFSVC
Chain of Atypical kinase COQ8A, mitochondrial (Q8NI60 163-647 limits assumed): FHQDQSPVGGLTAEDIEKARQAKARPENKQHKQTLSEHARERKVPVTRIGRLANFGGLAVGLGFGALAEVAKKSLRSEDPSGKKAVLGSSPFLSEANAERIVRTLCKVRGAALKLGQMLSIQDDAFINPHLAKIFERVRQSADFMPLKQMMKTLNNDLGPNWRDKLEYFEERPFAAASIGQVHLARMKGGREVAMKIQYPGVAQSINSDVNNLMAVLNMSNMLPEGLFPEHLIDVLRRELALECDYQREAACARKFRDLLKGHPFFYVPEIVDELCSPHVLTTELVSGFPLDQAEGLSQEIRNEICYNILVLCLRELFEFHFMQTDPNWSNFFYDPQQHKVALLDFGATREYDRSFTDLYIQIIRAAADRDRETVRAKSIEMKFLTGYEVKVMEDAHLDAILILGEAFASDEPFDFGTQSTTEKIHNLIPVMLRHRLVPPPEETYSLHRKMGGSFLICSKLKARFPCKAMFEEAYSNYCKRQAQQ

Compound	inhibition [1] [%]	inhibition [2] [%]	inhibition [3] [%]	inhibition [4] [%]	inhibition [5] [%]	inhibition [6] [%]	inhibition [7] [%]	inhibition [8] [%]	inhibition [9] [%]	inhibition [10] [%]	inhibition [11] [%]
O[C@H]1CC[C@H](Nc2nccc(-n3ncc4ccccc43)n2)CC1	100	< 50	89	< 50	75	96	< 50	100	92	< 50	< 50
O[C@H]1CC[C@H](Nc2nccc(-n3ccc4ccccc43)n2)CC1	99	< 50	80	< 50	79	94	< 50	< 50	73	< 50	< 50

Continued, values first:

inhibition [1] [%]	inhibition [2] [%]	inhibition [3] [%]	inhibition [4] [%]	inhibition [5] [%]	inhibition [6] [%]	inhibition [7] [%]	inhibition [8] [%]	inhibition [9] [%]	inhibition [10] [%]	inhibition [11] [%]	Compound
> 85		> 85		> 85							CS(=O)(=O)CCCOc1cccc2c1ccn2-c1ccnc(N[C@H]2CC[C@H](C(=O)N3CCC(O)CC3)CC2)n1
	< 50	79	< 50			86	100	99	< 50		O[C@H]1CC[C@H](Nc2nccc(-c3n[nH]c4ccccc34)n2)CC1
100	< 50	92	< 50	98	100	< 50	99	91	66	< 50	O[C@H]1CC[C@H](Nc2nccc(-n3nnc4ccccc43)n2)CC1
